In ChEMBL document CHEMBL5104224, “Alkyltriphenylphosphonium turns naphthoquinoneimidazoles into potent membrane depolarizers against mycobacteria” (RSC Med Chem, 2022):
Calls of active or inactive are those of the source. No cut-off for these calls is given here.

Assays:
Cell membrane [1] = experiment: Induction of cell envelope stress in Mycobacterium bovis BCG ATCC 35734 expressing piniBAC RFP at 4 x MIC90 after 24 hrs by fluorescence analysis; format: subcellular; settings: Mycobacterium tuberculosis variant bovis
Procedure, shortened: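 Recombinant M. bovis BCG-piniBAC-RFP at OD600 0.2, incubated with compound for 24 h. Red fluorescence (Ex 587/Em 630 nm) normalized to OD600 to reflect promoter induction. INH (0.1–50 μM) positive control.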

Cell membrane [2] = experiment: Induction of cell membrane depolarization in Mycobacterium bovis BCG ATCC 35734 assessed as loss in mitochondrial membrane potential at 4 x MIC90 incubated for 24 hrs by DiOC2(3) dye based fluorescence assay; format: subcellular; settings: Mycobacterium tuberculosis variant bovis
Procedure, shortened: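 Aliquots taken at selected times and stained with DiOC2(3) (BacLight membrane potential kit). Depolarization read as a fall in red/green fluorescence ratio. CCCP 5 μM positive control, rifampicin 0.08 μM negative control.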

[3] = tested on: Mycobacterium tuberculosis variant bovis; experiment: Inhibition of ATP synthesis in Mycobacterium bovis BCG ATCC 35734 assessed as reduction in ATP level at 4 x MIC90 incubated for 15 mins by BacTiter-Glo microbial luminescence assay; format: functional
Procedure, shortened: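 Mid-log BCG diluted to OD600 0.1 in complete 7H9 and treated at 4× MIC90. At each time point, culture mixed 1:1 with BacTiter-Glo reagent for 15 min at room temperature in the dark and luminescence read. Background (media + reagent) subtracted. ATP quantified from a calibration curve of 0.1–100 nM ATP in 7H9. Rifampicin negative control.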

| Compound | Activity (Cell membrane [1]) | Activity (Cell membrane [2]) | inhibition [3] |
| --- | --- | --- | --- |
| NNC(=O)c1ccncc1 | Active |  |  |
| CCCCCCCCCCC[P+](c1ccccc1)(c1ccccc1)c1ccccc1 |  | Active | Active |
| CCCCCCC[P+](c1ccccc1)(c1ccccc1)c1ccccc1 |  | Active | Active |
| Cc1nc2c(n1CCCCCCCCCCC[P+](c1ccccc1)(c1ccccc1)c1ccccc1)C(=O)c1ccccc1C2=O |  | Active | Active |
| Cc1nc2c(n1CCCCCCCCC[P+](c1ccccc1)(c1ccccc1)c1ccccc1)C(=O)c1ccccc1C2=O |  | Active | Active |
